Experimental data taken from ChEMBL document CHEMBL2346587, “Design, synthesis, and evaluation of a water-soluble antofine analogue with high antiproliferative and antitumor activity” (Bioorg Med Chem, 2013).
Activity calls are given as the source filed them. The rule behind the calls is not given here.

Assays:
A549 [1] = experiment: Inhibition of AKT/c-myc signaling in human A549 cells assessed as reduction in cyclin E protein expression at 50 to 400 nM after 24 hrs by Western blot analysis; assay type: cell-based
Summary of the method: (§1)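 A549 cells plated at 3 × 10^5 per 60 mm dish, grown 24 h, then exposed to a concentration series for 24 h. Lysed in boiling SDS sample buffer with NaF and orthovanadate; protein by BCA; 25–50 µg run on 8–15% SDS-PAGE, transferred to PVDF, blocked in 5% milk/PBST, primary antibodies overnight at 4 °C, secondary 1–2 h, ECL detection.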

A549 [2] = experiment: Antitumor activity against paclitaxel-resistant human A549 cells xenografted in athymic nu/nu BALB/c mouse assessed as inhibition of tumor growth at 5 mg/kg, ip administered 35 days post-implantation 3 times a week relative to control; assay type: functional; details: 840 h, route intraperitoneal, read-out: TGI
Summary of the method: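 Female athymic BALB/c nu/nu mice, six weeks old; 2 × 10^6 A549 or A549-Pa cells in 0.1 mL RPMI injected s.c. into right flank on day 0. Dosing began at 95–100 mm3 tumour volume: drug in 1% cremophore in PBS given i.p. three times weekly; controls got vehicle; five mice/group. Tumour volume tracked every 3–5 days; tumours excised and weighed at end; sections immunostained for Ki-67.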

[3] = target: ATP-dependent translocase ABCB1 (Homo sapiens, UniProt P08183); experiment: Inhibition of P-gp activity in paclitaxel-resistant human A549 cells potentiation of 2.5 uM paclitaxel-induced cytotoxicity at 0.05 uM by SRB assay; assay type: cell-based; details: a549, 0.05 µM
Summary of the method: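 A549-Pa cells plated at 5 × 10^4 cells/well and co-treated for 48 h with the compound (0–200 nM) plus paclitaxel or gefitinib; growth inhibition by SRB assay. Combination index computed at the 50% inhibition level as CI = D1/(Dx)1 + D2/(Dx)2, comparing combined versus single-agent concentrations.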

A549 [4] = experiment: Inhibition of AKT/c-myc signaling in human A549 cells assessed as reduction in phospho-Rb level at 50 to 400 nM after 24 hrs by Western blot analysis; assay type: cell-based; summary of the method: as §1
A549 [5] = experiment: Cytotoxicity against human paclitaxel-resistant A549 cells after 72 hrs by SRB assay; assay type: functional, cell-based; details: A549, 72 h
Summary of the method: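 SRB growth assay: 5 × 10^3 cells/well exposed to a concentration series for 72 h; fixed in 10% TCA 30 min at 4 °C, stained with 0.4% SRB in 1% acetic acid 30 min, dye dissolved in 10 mM Tris pH 10.0, absorbance at 515 nm. Viability relative to vehicle control; IC50 by non-linear regression; at least three experiments. A549-Pa is a paclitaxel-resistant A549 subline.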

A549 [6] = experiment: Antitumor activity against paclitaxel-resistant human A549 cells xenografted in ip dosed athymic nu/nu BALB/c mouse assessed as inhibition of P-gp expression administered 35 days post-implantation 3 times a week by immunohistochemistry; assay type: functional, organism-based
Summary of the method: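 A549-Pa (paclitaxel-resistant) xenografts in female athymic BALB/c nu/nu mice, grown s.c. in right flank and treated i.p. three times weekly in 1% cremophore/PBS once tumours reached 95–100 mm3. Excised tumour sections incubated overnight at 4 °C with P-glycoprotein antibody, detected by HRP-polymer system, hematoxylin counterstain, viewed by microscopy.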

A549 [7] = experiment: Inhibition of AKT/mTOR signaling in human A549 cells assessed as inhibition of 4E-BP1 phosphorylation at 50 to 400 nM after 24 hrs by Western blot analysis; assay type: cell-based; summary of the method: as §1

Sequence of ATP-dependent translocase ABCB1 (P08183 whole entry): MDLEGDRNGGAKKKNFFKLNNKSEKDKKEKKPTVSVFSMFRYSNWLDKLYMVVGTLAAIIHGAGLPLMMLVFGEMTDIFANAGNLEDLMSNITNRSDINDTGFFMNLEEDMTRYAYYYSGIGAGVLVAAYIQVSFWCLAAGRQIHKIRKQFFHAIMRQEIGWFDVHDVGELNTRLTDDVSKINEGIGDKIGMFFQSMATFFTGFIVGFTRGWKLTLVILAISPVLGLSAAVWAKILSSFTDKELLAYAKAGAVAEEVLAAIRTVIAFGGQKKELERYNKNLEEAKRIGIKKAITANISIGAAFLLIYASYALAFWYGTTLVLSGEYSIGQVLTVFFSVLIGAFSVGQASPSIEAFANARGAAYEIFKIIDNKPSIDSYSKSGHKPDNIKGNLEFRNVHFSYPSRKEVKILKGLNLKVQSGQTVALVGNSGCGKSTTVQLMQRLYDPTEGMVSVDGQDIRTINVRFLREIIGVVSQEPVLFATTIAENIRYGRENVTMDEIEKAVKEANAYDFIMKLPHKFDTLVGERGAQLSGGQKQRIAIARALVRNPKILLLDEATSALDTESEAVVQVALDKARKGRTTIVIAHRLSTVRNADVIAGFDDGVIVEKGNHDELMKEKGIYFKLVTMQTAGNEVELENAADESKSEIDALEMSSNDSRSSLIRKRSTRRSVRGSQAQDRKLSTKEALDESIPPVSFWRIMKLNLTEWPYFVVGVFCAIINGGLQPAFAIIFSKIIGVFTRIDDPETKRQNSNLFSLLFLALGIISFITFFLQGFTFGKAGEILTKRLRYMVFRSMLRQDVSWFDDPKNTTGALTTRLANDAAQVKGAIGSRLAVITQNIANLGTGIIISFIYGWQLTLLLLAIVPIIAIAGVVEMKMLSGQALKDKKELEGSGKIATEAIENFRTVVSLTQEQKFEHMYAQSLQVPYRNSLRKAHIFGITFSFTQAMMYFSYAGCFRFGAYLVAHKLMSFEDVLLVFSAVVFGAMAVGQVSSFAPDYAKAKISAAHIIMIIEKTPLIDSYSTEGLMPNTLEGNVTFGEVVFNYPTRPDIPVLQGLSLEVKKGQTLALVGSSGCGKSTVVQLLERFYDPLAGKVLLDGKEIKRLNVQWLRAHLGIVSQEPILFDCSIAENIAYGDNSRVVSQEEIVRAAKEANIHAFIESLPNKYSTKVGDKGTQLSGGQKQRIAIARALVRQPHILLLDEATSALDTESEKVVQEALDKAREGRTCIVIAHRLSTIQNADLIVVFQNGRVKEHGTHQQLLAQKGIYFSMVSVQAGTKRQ

In the case of `COc1ccc2c3c(c4cc(OC)c(OC)cc4c2c1)C[C@@]1(CO)CCCN1C3`, the inhibition (A549 [1]) is reported as “Active”, the inhibition in vivo at 5 mg/kg (A549 [2]) is reported as 38.4% and the “fractional inhibitory concentration index (FICI)” value [3] is reported as 0.242. The inhibition (A549 [4]) was “Active”, the IC50 (A549 [5]) was 200 nM and the inhibition (A549 [6]) was “Dose-dependent effect”. For the same molecule, the inhibition (A549 [7]) was “Active”.
